Assays:
Type in all cases: functional
MDA-MB-468 = test: Cytotoxicity against human MDA-MB-468 cells assessed as growth inhibition at 10 uM after 48 hrs by SRB assay; conditions: MDA-MB-468, 48 h, read-out: GI
In short: (§1)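 Single-dose screen at 10µM across the sixty-cell-line panel. Percentage growth is derived from SRB-stain OD taken just before compound exposure, after 48 hrs exposure, and in vehicle-treated controls. Negative values indicate cytotoxicity.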

[1] = Cytotoxicity against human OVCAR5 cells assessed as growth inhibition at 10 uM after 48 hrs by SRB assay; conditions: OVCAR-5, 48 h, read-out: GI; in short: as §1
NCI-H226 = test: Cytotoxicity against human NCI-H226 cells assessed as growth inhibition at 10 uM after 48 hrs by SRB assay; conditions: NCI-H226, 48 h, read-out: GI; in short: as §1
TK-10 = test: Cytotoxicity against human TK10 cells assessed as growth inhibition at 10 uM after 48 hrs by SRB assay; conditions: TK-10, 48 h, read-out: GI; in short: as §1
A498 = test: Cytotoxicity against human A498 cells assessed as growth inhibition at 10 uM after 48 hrs by SRB assay; conditions: A498, 48 h, read-out: GI; in short: as §1

Compound | inhibition of growth at 10 µM (MDA-MB-468) [%] | inhibition of growth at 10 µM [1] [%] | inhibition of growth at 10 µM (NCI-H226) [%] | inhibition of growth at 10 µM (TK-10) [%] | inhibition of growth at 10 µM (A498) [%]
CN1C(=O)C(=Cc2cn(Cc3ccccc3Br)c3ccccc23)C(=O)N(C)C1=O | 56 | 75 | -32 | 105 | 74
COC(=O)c1ccc(Cn2cc(C=C3C(=O)N(C)C(=O)N(C)C3=O)c3cc(C(=O)OC)ccc32)cc1 | 99 | 98 | 88 | 113 | 105
CN1C(=O)C(=Cc2cn(Cc3ccc(C#N)cc3)c3ccccc23)C(=O)N(C)C1=O | -71 | 6 | -72 | 62 | 68
COC(=O)c1ccc2c(c1)c(C=C1C(=O)N(C)C(=O)N(C)C1=O)cn2Cc1ccc(S(=O)(=O)c2ccccc2)cc1 | 88 | 108 | 98 | 100 | 83
